Data reported in ChEMBL document CHEMBL5649170, “Sustained microglial depletion with CSF1R inhibitor impairs parenchymal plaque development in an Alzheimer's disease model” (Nat Commun, 2019).
pIC50: −log10 of the molar value. Activity calls are given as the source filed them. The calls are words filed in the database; no cut-off is given here.

Tests used:
[1] = molecular target: RAC-beta serine/threonine-protein kinase (Homo sapiens, UniProt P31751); test: Inhibition of AKT2 (unknown origin)
[2] = molecular target: Tyrosine-protein kinase BTK (Homo sapiens, UniProt Q06187); test: Inhibition of BTK (unknown origin)
[3] = molecular target: Serine/threonine-protein kinase MRCK alpha (Homo sapiens, UniProt Q5VT25); test: Inhibition of CDC42_BPA (unknown origin)
[4] = Inhibition of CDK2/CyclinA (unknown origin); parameters: species or system Homo sapiens
[5] = molecular target: Casein kinase I isoform gamma-3 (Homo sapiens, UniProt Q9Y6M4); test: Inhibition of CSNK1G3 (unknown origin)
[6] = molecular target: Tyrosine-protein kinase Fes/Fps (Homo sapiens, UniProt P07332); test: Inhibition of FES (unknown origin)
Chain of Tyrosine-protein kinase Fes/Fps (P07332 whole entry): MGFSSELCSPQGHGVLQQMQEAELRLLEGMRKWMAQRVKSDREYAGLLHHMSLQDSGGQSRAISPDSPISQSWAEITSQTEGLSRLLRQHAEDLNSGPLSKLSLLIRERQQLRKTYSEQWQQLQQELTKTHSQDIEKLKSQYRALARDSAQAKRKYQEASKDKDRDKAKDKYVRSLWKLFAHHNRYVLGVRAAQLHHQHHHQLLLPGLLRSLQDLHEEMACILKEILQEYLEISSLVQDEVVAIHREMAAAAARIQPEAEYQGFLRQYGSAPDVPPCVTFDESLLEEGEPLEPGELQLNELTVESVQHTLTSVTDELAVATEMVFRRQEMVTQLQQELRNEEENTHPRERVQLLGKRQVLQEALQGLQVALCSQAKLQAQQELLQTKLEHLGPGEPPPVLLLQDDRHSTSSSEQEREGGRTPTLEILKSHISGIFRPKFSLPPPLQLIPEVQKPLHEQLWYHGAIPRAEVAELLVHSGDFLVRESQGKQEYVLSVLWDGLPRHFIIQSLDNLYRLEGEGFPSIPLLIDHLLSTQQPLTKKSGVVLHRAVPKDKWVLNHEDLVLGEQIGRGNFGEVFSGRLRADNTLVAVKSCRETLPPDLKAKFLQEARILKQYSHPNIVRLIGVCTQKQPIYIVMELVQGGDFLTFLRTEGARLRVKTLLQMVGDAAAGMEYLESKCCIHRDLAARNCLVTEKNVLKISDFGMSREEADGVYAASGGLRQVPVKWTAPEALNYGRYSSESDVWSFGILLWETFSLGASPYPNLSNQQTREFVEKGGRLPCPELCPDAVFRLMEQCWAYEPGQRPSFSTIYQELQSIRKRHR

[7] = molecular target: Tyrosine-protein kinase FRK (Homo sapiens, UniProt P42685); test: Inhibition of FRK (unknown origin)
[8] = molecular target: Tyrosine-protein kinase ITK/TSK (Homo sapiens, UniProt Q08881); test: Inhibition of ITK (unknown origin)
[9] = molecular target: Leucine-rich repeat serine/threonine-protein kinase 2 (Homo sapiens, UniProt Q5S007); test: Inhibition of LRRK2 (unknown origin)
Chain of Leucine-rich repeat serine/threonine-protein kinase 2 (Q5S007 whole entry): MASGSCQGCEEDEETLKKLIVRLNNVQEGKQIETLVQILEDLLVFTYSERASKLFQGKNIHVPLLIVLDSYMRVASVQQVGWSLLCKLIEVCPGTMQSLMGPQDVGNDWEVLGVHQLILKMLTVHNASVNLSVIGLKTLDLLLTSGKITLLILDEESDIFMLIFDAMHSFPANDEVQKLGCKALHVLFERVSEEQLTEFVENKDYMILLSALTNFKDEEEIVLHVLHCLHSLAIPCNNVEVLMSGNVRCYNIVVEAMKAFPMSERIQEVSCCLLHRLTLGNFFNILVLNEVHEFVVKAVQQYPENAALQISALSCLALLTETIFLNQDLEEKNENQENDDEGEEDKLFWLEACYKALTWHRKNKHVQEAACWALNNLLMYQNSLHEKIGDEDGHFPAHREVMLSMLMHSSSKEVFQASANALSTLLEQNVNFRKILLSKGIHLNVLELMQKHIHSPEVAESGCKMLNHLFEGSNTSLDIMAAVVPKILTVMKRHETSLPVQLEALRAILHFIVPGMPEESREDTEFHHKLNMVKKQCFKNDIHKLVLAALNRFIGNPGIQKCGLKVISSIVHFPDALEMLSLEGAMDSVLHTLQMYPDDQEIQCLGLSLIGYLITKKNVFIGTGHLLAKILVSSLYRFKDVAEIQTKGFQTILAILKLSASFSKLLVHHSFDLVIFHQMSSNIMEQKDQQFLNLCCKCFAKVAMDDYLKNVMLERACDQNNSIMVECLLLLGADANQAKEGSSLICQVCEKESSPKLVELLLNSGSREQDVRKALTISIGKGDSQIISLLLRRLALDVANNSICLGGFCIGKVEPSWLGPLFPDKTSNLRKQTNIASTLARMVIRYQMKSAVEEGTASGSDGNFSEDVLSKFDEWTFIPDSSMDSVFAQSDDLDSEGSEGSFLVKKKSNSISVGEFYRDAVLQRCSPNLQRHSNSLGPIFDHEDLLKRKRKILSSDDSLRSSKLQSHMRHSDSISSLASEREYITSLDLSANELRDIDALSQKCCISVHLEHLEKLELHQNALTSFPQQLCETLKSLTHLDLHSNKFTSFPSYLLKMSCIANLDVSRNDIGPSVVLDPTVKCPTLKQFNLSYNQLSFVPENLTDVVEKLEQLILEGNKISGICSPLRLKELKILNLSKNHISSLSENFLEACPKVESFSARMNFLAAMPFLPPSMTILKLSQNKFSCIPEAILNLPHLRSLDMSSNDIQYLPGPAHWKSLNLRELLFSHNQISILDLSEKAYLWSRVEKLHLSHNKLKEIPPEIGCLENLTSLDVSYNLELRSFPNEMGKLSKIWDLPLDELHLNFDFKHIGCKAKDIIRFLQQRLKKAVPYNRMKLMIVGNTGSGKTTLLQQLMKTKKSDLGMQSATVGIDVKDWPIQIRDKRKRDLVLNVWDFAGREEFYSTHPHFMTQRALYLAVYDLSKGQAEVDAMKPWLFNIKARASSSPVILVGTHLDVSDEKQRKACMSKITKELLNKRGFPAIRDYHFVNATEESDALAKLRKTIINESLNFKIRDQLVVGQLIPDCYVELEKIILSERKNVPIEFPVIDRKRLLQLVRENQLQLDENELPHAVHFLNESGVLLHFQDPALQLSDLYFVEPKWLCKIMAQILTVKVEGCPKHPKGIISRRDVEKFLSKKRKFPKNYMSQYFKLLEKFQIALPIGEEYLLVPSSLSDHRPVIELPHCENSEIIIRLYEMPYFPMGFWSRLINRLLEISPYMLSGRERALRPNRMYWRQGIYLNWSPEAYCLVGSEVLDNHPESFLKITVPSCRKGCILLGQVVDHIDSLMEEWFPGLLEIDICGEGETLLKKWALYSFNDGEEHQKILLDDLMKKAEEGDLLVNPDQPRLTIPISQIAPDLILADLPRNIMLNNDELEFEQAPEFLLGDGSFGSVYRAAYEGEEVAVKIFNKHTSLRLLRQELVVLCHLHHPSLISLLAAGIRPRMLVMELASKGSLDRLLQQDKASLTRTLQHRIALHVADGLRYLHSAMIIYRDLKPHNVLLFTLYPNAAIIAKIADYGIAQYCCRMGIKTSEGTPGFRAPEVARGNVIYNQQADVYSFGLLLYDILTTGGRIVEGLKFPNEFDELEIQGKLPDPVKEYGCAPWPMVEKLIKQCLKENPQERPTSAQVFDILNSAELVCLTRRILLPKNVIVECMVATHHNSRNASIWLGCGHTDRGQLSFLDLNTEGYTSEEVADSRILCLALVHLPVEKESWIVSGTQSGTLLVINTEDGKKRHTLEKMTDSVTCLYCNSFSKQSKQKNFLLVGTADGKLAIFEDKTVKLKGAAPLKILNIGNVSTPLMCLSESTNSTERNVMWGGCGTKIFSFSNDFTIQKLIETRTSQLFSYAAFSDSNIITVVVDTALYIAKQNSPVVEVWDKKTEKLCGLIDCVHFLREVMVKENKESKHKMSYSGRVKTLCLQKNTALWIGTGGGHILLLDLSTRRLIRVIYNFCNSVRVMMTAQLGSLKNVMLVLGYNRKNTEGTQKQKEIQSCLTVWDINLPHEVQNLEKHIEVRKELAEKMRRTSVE

[10] = molecular target: Phosphatidylinositol 3-kinase catalytic subunit type 3 (Homo sapiens, UniProt Q8NEB9); test: Inhibition of PIK3C3 (unknown origin)
Chain of Phosphatidylinositol 3-kinase catalytic subunit type 3 (Q8NEB9 whole entry): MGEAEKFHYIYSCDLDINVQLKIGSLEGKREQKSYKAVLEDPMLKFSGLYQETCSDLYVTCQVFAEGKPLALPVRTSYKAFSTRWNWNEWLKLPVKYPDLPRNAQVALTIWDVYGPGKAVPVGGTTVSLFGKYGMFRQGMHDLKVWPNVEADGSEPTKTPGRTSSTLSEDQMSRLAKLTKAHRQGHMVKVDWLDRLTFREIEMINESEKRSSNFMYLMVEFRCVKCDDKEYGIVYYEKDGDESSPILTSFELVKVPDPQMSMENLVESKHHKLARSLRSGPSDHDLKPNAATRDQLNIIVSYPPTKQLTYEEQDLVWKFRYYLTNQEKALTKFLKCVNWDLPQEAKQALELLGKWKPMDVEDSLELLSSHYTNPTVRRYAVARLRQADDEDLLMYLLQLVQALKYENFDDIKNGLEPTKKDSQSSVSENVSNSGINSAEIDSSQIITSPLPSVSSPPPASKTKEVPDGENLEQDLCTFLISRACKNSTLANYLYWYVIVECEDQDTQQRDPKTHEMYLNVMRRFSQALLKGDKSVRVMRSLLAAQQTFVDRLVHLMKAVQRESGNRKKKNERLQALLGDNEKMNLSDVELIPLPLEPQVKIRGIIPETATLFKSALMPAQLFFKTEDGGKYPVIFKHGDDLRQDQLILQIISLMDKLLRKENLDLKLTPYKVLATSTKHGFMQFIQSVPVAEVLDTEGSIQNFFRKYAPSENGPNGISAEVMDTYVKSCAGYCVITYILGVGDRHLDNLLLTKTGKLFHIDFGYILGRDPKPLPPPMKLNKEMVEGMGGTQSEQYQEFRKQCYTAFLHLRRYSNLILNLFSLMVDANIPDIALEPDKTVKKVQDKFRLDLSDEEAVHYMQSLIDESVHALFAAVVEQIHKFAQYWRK

[11] = molecular target: Serine/threonine-protein kinase PLK2 (Homo sapiens, UniProt Q9NYY3); test: Inhibition of PLK2 (unknown origin)
Chain of Serine/threonine-protein kinase PLK2 (Q9NYY3 whole entry): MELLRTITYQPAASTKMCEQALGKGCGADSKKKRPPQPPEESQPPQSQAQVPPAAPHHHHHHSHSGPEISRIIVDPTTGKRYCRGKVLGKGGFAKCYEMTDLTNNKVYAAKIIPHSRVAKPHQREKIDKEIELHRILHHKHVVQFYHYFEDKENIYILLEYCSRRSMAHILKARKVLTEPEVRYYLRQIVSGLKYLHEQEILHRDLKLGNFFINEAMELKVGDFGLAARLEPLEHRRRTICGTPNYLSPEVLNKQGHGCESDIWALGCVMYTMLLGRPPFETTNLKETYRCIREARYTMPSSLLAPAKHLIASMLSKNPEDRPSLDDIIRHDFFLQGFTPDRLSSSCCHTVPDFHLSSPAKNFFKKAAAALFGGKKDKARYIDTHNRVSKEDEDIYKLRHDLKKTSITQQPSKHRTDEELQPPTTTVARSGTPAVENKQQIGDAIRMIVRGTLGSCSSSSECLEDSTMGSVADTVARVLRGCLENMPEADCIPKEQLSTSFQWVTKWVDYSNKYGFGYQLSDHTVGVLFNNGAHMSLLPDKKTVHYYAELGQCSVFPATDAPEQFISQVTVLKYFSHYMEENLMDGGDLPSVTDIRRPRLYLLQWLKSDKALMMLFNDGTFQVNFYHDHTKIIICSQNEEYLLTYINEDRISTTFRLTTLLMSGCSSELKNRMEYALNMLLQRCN

[12] = molecular target: Proto-oncogene tyrosine-protein kinase receptor Ret (Homo sapiens, UniProt P07949); test: Inhibition of RET (unknown origin)
[13] = molecular target: Receptor-type tyrosine-protein kinase FLT3 (Homo sapiens, UniProt P36888); test: Inhibition of FLT3 (unknown origin) in presence of ATP by enzymatic assay
[14] = Half-life in female rat at 1.13 mg/kg, iv administered as single dose; type: ADME, organism-based; conditions: in vivo
[15] = Oral bioavailability in dog at 45 mg/kg administered as single via gavage; type: ADME, organism-based, Canis lupus familiaris; conditions: in vivo
[16] = Toxicity in wildtype mouse assessed as number of platform entry at 1200 ppm administered as rodent chow for 10 to 24 weeks by Morris water maze test (reference value: 0 to 5); conditions: in vivo, po, time 10-24 weeks
Mus musculus [17] = test: Antialzheimer activity in 5XFAD mouse assessed as amyloidbeta38 level in detergent soluble thalamus fraction measured per microgram protein at 1200 ppm administered as rodent chow starting from 1.5 months and measured after 7 months by ELISA (reference value: 0 to 0.010 pg); type: functional; conditions: route po, time 5.5 months, 4015 h
In short: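 PLX5622 at 1200 ppm in chow given to 5xFAD mice from 1.5 months to 4 or 7 months of age; cortex and thalamus homogenized in TPER (detergent-soluble), pellets re-homogenized in 70% formic acid and spun 100,000 g, 1 h, 4 °C (insoluble); protein by Bradford/Lowry; Aβ species measured by Meso Scale electrochemiluminescence immunoassay, normalized to protein; n = 7–8 per group at 7 months.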

Mus musculus [18] = test: Antialzheimer activity in 5XFAD mouse assessed as iron reactivity by measuring hemosiderin intensity of prussian blue staining in thalamus at 1200 ppm administered as rodent chow starting from 1.5 months and measured after 4 months by confocal microscopic analysis (reference value: 0.1 to 4.094 a.u.); type: functional; conditions: route po, time 2.5 months, 1825 h
In short: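 Wild-type or 5xFAD mice fed PLX5622 (1200 ppm) in AIN-76A chow from 1.5 months of age, examined in 4- and 7-month-old cohorts. Brain sections stained with a Prussian blue kit per kit instructions to detect iron deposits (microbleeds).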

[19] = Effect on Cx3cr1 gene expression in wild type mouse hippocampus at 1200 ppm administered as rodent chow starting from 1.5 months and measured after 7 months by RNA-Seq analysis (reference value: 9.911 to 12.014 RPKM); type: functional; conditions: route po, time 5.5 months, 4015 h
[20] = Effect on Siglech gene expression in 5XFAD mouse cortex at 1200 ppm administered as rodent chow starting from 1.5 months and measured after 7 months by RNA-Seq analysis (reference value: 5.048 to 7.930 RPKM); type: functional; conditions: route po, time 5.5 months, 4015 h
[21] = Effect on ccl6 gene expression in 5XFAD mouse hippocampus at 1200 ppm administered as rodent chow starting from 1.5 months and measured after 7 months by RNA-Seq analysis (reference value: 5.688 to 8.240 RPKM); type: functional; conditions: route po, time 5.5 months, 4015 h
[22] = Effect on Ctsd gene expression in wild type mouse thalamus at 1200 ppm administered as rodent chow starting from 1.5 months and measured after 7 months by RNA-Seq analysis (reference value: 123.974 to 159.747 RPKM); type: functional; conditions: route po, time 5.5 months, 4015 h
[23] = Effect on Itgax gene expression in wild type mouse thalamus at 1200 ppm administered as rodent chow starting from 1.5 months and measured after 7 months by RNA-Seq analysis (reference value: 0.077 to 0.240 RPKM); type: functional; conditions: route po, time 5.5 months, 4015 h
[24] = Prevention of Nrg3 gene downregulation in 5XFAD mouse hippocampus assessed as percent change in Reads Per kilo base per Million mapped reads at 1200 ppm administered as rodent chow starting from 1.5 months and measured after 7 months by RNA-Seq analysis (reference value: 52.623 to 75.016 %); type: functional; conditions: route po, time 5.5 months, 4015 h
Mus musculus [25] = test: Prevention of Cx3cr1 gene upregulation in 5XFAD mouse hippocampus at 1200 ppm administered as rodent chow starting from 1.5 months and measured after 7 months by Nanostring analysis; type: functional, tissue-based; conditions: route po, time 5.5 months

COc1ncc(F)cc1CNc1ccc(Cc2c[nH]c3ncc(C)cc23)c(F)n1 [PLX-5622]
pIC50 [1]: < 6.00 | pIC50 [2]: < 6.00 | pIC50 [3]: < 6.00 | pIC50 [4]: < 6.00 | pIC50 [5]: < 6.00 | pIC50 [6]: < 6.00 | pIC50 [7]: < 6.00 | pIC50 [8]: < 6.00 | pIC50 [9]: < 6.00 | pIC50 [10]: < 6.00 | pIC50 [11]: < 6.00 | pIC50 [12]: < 6.00 | pIC50 [13]: 6.41 | half-life [14]: 3.9 h | bioavailability [15]: 34% | Activity [16]: 1 | Activity (Mus musculus [17]): 0 pg | Flu intensity (Mus musculus [18]): 0.249 a.u. | Activity [19]: 0.074 RPKM | Activity [20]: 0.14 RPKM | Activity [21]: 0.488 RPKM | Activity [22]: 100.931 RPKM | Activity [23]: 0 RPKM | Activity [24]: 86.32% | Activity (Mus musculus [25]): Active
